Data reported in PubChem BioAssay.
Records with an inconclusive call do not appear.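 The calls were made as follows, unless noted: active = cell viability at or below a set limit in both duplicate runs, the limit being the all-compound median minus 4 SD (cut at about 23% in these data, passing the limit was not always enough); inconclusive = no clear call, values can overlap the other calls; inactive = the rest.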

How the values were obtained:
[1] = S. cerevisiae growth inhibition in permissive medium (OD615), pilot counter-assay for S. cerevisiae lifespan shortening project, permissive growth control (AID 705;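 active = growth inhibition above 25% in both replicates, a cutoff set 3 SD above the mean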); settings: OD615, 24 h, at 10 µM, stronger effect = higher value
Outline: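 Material: engineered DeaD yeast; compound dosing: one dose 10 µM, DMSO 0.25% final; measure: yeast growth inhibition indicated by reduced 24 h OD615; detection: OD615 turbidity read; incubation: cells pre-grown 4 h, then 24 h compound exposure, 30 °C humidified; medium: permissive synthetic complete medium with raffinose and galactose carbon sources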

[2] = S. cerevisiae growth inhibition in restrictive medium, OD615, pilot screen, restrictive growth control, yeast lifespan reduction project (AID 706;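 active = growth inhibition above a set limit, 3 SD over mean compound inhibition, in both replicates, cut at about 43% in these data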;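 also: modified DeaD lifespan yeast strain shifted to restrictive glucose medium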); settings: OD615, 48 h, at 10 µM, stronger effect = higher value
Outline: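 material = engineered S. cerevisiae DeaD strain | medium = glucose-based CSMM-D restrictive medium | times = 4 h pre-incubation, 48 h exposure at 30 °C | technique = OD615 absorbance reading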

[3] = doxorubicin toxicity protection in MRP-1 cells – H69AR cells, CellTiter-Glo, duplicate, MRP-1 activator project, pilot screen (AID 807;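 active = viability increase at or above a cutoff of the median across tested compounds plus 3 SD, cut at about 8.5% in these data, passing the limit was not always enough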;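 also: compound pretreatment 18-22 h then 72 h combined with doxorubicin; 0% = doxorubicin alone and 100% = vehicle without doxorubicin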); settings: H69AR viability with doxorubicin, CellTiter-Glo luminescence; at 10 µM; stronger effect = higher value
[4] = viability of HCT116 without oncogenic beta-catenin – human colon tumor cells, pilot screen (AID 823); settings: HCT116 beta-catenin knockout viability, CellTiter-Glo, 60 h; at 10 µM; stronger effect = lower value;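 also: 0% = wells killed by 20 µM Hyamine and 100% = untreated DMSO cell wells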
[5] = viability of PTEN-null HCT116 cells – cell-based, HCT116 clonal line, CellTiter-Glo, pilot screen (AID 824;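 active = viability at or below 27.92% in each of two runs, the all-compound median minus 4 SD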;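 also: 0% = 20 µM Hyamine control and 100% = vehicle cell control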); settings: HCT116 PTEN-deleted viability, 60 h, at 10 µM, stronger effect = lower value
[6] = RAM pathway blockade in budding yeast – dse1pr::URA3 reporter, 5-FOA selection, pilot screen (AID 869;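 active = inhibition over a set limit, the all-compound mean plus 3 SD, in both replicate runs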;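 also: 0% = DMSO wells with no growth and 100% = 10 µM 1-NA-PP1 with full growth; RAM network block rescues cells from 5-FOA so hits raise OD615 growth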); settings: S. cerevisiae dse1pr::URA3 5-FOA growth, OD615, 2 d; at 10 µM; stronger effect = higher value; strain carries analog-sensitive mutant Cbk1 kinase
[7] = RAM signaling pathway blockade in yeast – S. cerevisiae, Pdr1DBD-CYC8 efflux-inhibited sensitized strain, primary screen (AID 1298;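 active = RAM network inhibition above 8.4% in each of two replicates, 3 SD over the compound average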;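 also: 0% = DMSO untreated cells without growth and 100% = 10 µM 1-NA-PP1 full growth; higher means more yeast growth rescued from 5-FOA killing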); settings: S. cerevisiae cbk1-as DSE1-URA3 strain, 5-FOA growth OD615, 2 d; at 50 µM; stronger effect = higher value

O=S(=O)(NCCO)c1cccc2cccnc12
inactive: growth inhibition [1] -8.73% | growth inhibition [2] -10.2% | viability increase [3] -1.21% | viability [4] 94% | viability [5] 85.4% | inhibition [6] 1.24% | RAM network inhibition [7] -0.64%

CCCCC(=O)Nc1ccc2c(c1)C(=O)NC2=O
inactive: growth inhibition [1] -2.94% | growth inhibition [2] -3.99% | viability increase [3] 0.07% | viability [4] 101% | viability [5] 94.5% | inhibition [6] 2.62% | RAM network inhibition [7] 2.45%

CC(=O)Nc1ccc(S(=O)(=O)n2cnc3cc(C)c(C)cc32)cc1
inactive: growth inhibition [1] -7.58% | growth inhibition [2] 1.31% | viability increase [3] -0.2% | viability [4] 99.6% | viability [5] 92.2% | inhibition [6] -0.09% | RAM network inhibition [7] 1.45%

Cc1ccc(-n2ncc3c(=O)[nH]c(SCC(=O)N4CCCC4)nc32)cc1C
inactive: growth inhibition [1] -6.01% | growth inhibition [2] -4.8% | viability increase [3] -4.32% | viability [4] 105% | viability [5] 91.8% | inhibition [6] 1.81% | RAM network inhibition [7] 1.73%

CCC(C)Nc1nc2c(c(=O)n(C)c(=O)n2C)n1Cc1ccc(Cl)cc1 (stereo not given)
inactive: growth inhibition [1] -0.995% | growth inhibition [2] -4.79% | viability increase [3] -4.21% | viability [4] 79% | viability [5] 70.6% | inhibition [6] -0.035% | RAM network inhibition [7] 4.57%

CCSc1nc2c(c(=O)[nH]1)C(C(C)C)C(C#N)=C(N)O2 (stereo not given)
inactive: growth inhibition [1] -20.5% | growth inhibition [2] -13% | viability increase [3] -2.8% | viability [4] 106% | viability [5] 98.9% | inhibition [6] 0.63% | RAM network inhibition [7] 2.73%

Nc1c(S(=O)(=O)c2ccccc2)c2nc3ccccc3nc2n1/N=C/c1ccco1
inactive: growth inhibition [1] -7.84% | growth inhibition [2] -8.93% | viability increase [3] -5.63% | viability [4] 51.5% | viability [5] 52% | inhibition [6] 2.34% | RAM network inhibition [7] 4.98%

Cc1ccc(F)cc1NC(=O)c1c(-c2ccccc2)noc1C
inactive: growth inhibition [1] -10.2% | growth inhibition [2] -26.1% | viability increase [3] -2.01% | viability [4] 78.8% | viability [5] 72.9% | inhibition [6] 0.015% | RAM network inhibition [7] 2.22%

CCOC(=O)c1[nH]c(=O)[nH]c1COC(=O)c1cc2ccccc2o1
inactive: growth inhibition [1] -14.6% | growth inhibition [2] -12.6% | viability increase [3] -1.09% | viability [4] 92.6% | viability [5] 105% | inhibition [6] -0.22% | RAM network inhibition [7] 2.38%

CCOc1ccc(-c2cc(CCCC(=O)NCc3ccco3)no2)cc1
inactive: growth inhibition [1] -2.19% | growth inhibition [2] -4.02% | viability increase [3] -2.79% | viability [4] 86.5% | viability [5] 88% | inhibition [6] 0.22% | RAM network inhibition [7] 1.77%

CCc1nc(SCC(=O)Nc2ccc(C(=O)O)cc2)n[nH]1
inactive: growth inhibition [1] 11.2% | growth inhibition [2] 0.705% | viability increase [3] -1.05% | viability [4] 94.7% | viability [5] 98.4% | inhibition [6] -0.24% | RAM network inhibition [7] -2.73%

COC(=O)c1ccc(C2C(C(=O)Nc3ccc(C)cc3C)=C(C)Nc3ncnn32)cc1 (stereo not given)
inactive: growth inhibition [1] 2.06% | growth inhibition [2] 9.76% | viability increase [3] -2.32% | viability [4] 97.2% | viability [5] 92.9% | inhibition [6] 2.46% | RAM network inhibition [7] 8.36%

COc1ccc(C(=O)OCCN2C(=O)c3ccccc3C2=O)cc1
inactive: growth inhibition [1] -3.96% | growth inhibition [2] -5.23% | viability increase [3] -0.3% | viability [4] 100% | viability [5] 93.7% | inhibition [6] 0.645% | RAM network inhibition [7] 7.05%

Nc1[nH]nc2nc(N3CCOCC3)nc(-c3ccccc3)c12
inactive: growth inhibition [1] -7.04% | growth inhibition [2] 4.65% | viability increase [3] -4.39% | viability [4] 88.2% | viability [5] 88.3% | inhibition [6] 2.38% | RAM network inhibition [7] 1.55%

O=C(Oc1ccnc2cc(Cl)ccc12)N1CCOCC1
inactive: growth inhibition [1] -4.51% | growth inhibition [2] 5.71% | viability increase [3] -3.29% | viability [4] 87.3% | viability [5] 87.8% | inhibition [6] 1.1% | RAM network inhibition [7] 7.61%

CCN(CC)C(=O)CN(Cc1ccccc1)S(=O)(=O)c1ccc(F)cc1
inactive: growth inhibition [1] -8.49% | growth inhibition [2] -11.4% | viability increase [3] -0.99% | viability [4] 93.8% | viability [5] 97.5% | inhibition [6] 1.32% | RAM network inhibition [7] 2.88%

O=C(C1CC1)N1CCc2cc(Br)cc(S(=O)(=O)NCc3ccc4c(c3)OCO4)c21
inactive: growth inhibition [1] -4.48% | growth inhibition [2] -5.21% | viability increase [3] -1.52% | viability [4] 87.1% | viability [5] 86.1% | inhibition [6] 1.23% | RAM network inhibition [7] 5.72%

CCN1CCc2c(sc(NC(=O)c3ccc(S(=O)(=O)N4CCOCC4)cc3)c2C(N)=O)C1
inactive: growth inhibition [1] -2.02% | growth inhibition [2] -1.51% | viability increase [3] -2.7% | viability [4] 86.8% | viability [5] 87.2% | inhibition [6] 1.45% | RAM network inhibition [7] 0.16%

Cc1ccc(C(=O)NCc2ccc(Cl)c(Cl)c2)o1
inactive: growth inhibition [1] -3.73% | growth inhibition [2] 4.06% | viability increase [3] 0.03% | viability [4] 98% | viability [5] 98.5% | inhibition [6] 0.67% | RAM network inhibition [7] 1.28%

Cc1ccccc1NC(=O)CN(C)S(=O)(=O)c1cccc2cccnc12
inactive: growth inhibition [1] -2.9% | growth inhibition [2] -1.7% | viability increase [3] -0.34% | viability [4] 105% | viability [5] 95.7% | inhibition [6] 1.74% | RAM network inhibition [7] 2.49%

C=CCn1cc(C(=O)N2CCN(C)CC2)c(=O)c2cc(S(=O)(=O)N3CCCC3)ccc21
inactive: growth inhibition [1] -6.54% | growth inhibition [2] -12.6% | viability increase [3] -0.09% | viability [4] 105% | viability [5] 106% | inhibition [6] 0.73% | RAM network inhibition [7] 3.9%

COc1ccc(-n2nc(C(=O)N3CCC(C#N)CC3)c3c4ccccc4n(C)c3c2=O)cc1
inactive: growth inhibition [1] -14.9% | growth inhibition [2] -27% | viability increase [3] -4.6% | viability [4] 92.2% | viability [5] 88.9% | inhibition [6] 1.95% | RAM network inhibition [7] 7.49%

COC(=O)CCc1n[nH]c(=O)[nH]c1=O
inactive: growth inhibition [1] 3.66% | growth inhibition [2] 9.25% | viability increase [3] 0.89% | viability [4] 106% | viability [5] 102% | inhibition [6] 0.54% | RAM network inhibition [7] -0.87%

Cc1ccsc1C1NC(=O)c2c(sc3c2CCN(C)C3)N1 (stereo not given)
inactive: growth inhibition [1] -1.86% | growth inhibition [2] 1.39% | viability increase [3] -1.41% | viability [4] 97.5% | viability [5] 98.6% | inhibition [6] 1.37% | RAM network inhibition [7] -0.83%

CC1CCN(c2nc(-c3ccco3)c3c(c2C#N)CC(C)(C)OC3)CC1
inactive: growth inhibition [1] -15% | growth inhibition [2] -3.74% | viability increase [3] -6.85% | viability [4] 90.8% | viability [5] 89.6% | inhibition [6] 0.175% | RAM network inhibition [7] 0.92%

CS(=O)(=O)N1CCN(Cc2ccccc2C(F)(F)F)CC1
inactive: growth inhibition [1] -19.1% | growth inhibition [2] -5.12% | viability increase [3] 0.93% | viability [4] 91.1% | viability [5] 94% | inhibition [6] -0.185% | RAM network inhibition [7] 6.47%

CCn1ncc(C2=NOC(C(=O)Nc3c(C)n(C)n(-c4ccccc4)c3=O)C2)c1C (stereo not given)
inactive: growth inhibition [1] -7.05% | growth inhibition [2] 5.18% | viability increase [3] 0.26% | viability [4] 96.1% | viability [5] 95.8% | inhibition [6] 0.855% | RAM network inhibition [7] 2.78%

CC1CCCCN1C(=O)CSCC(=O)Nc1nc(-c2cccs2)cs1 (stereo not given)
inactive: growth inhibition [1] 2.07% | growth inhibition [2] -3.92% | viability increase [3] -4.62% | viability [4] 99.2% | viability [5] 94.6% | inhibition [6] 0.505% | RAM network inhibition [7] 1.69%

O=C(CN1CCN(C2CCCCC2)CC1)c1ccc2cc[nH]c2c1
inactive: growth inhibition [1] 5.4% | growth inhibition [2] 2.7% | viability increase [3] -3.56% | viability [4] 94% | viability [5] 85.7% | inhibition [6] 1.9% | RAM network inhibition [7] -1.26%

O=C(CCCC1=NS(=O)(=O)c2ccccc2N1)N1CCN(c2ccc(Cl)cc2)CC1
inactive: growth inhibition [1] -17.7% | growth inhibition [2] -0.86% | viability increase [3] -0.04% | viability [4] 91.7% | viability [5] 78.3% | inhibition [6] 0.37% | RAM network inhibition [7] 0.9%

CCN1CCN(C(=O)Cn2ncc3c2-c2ccccc2OC3)CC1
inactive: growth inhibition [1] 0.755% | growth inhibition [2] 0.8% | viability increase [3] -1.74% | viability [4] 106% | viability [5] 99.9% | inhibition [6] 1.14% | RAM network inhibition [7] 2.81%

CC(=O)C1=C(O)C(=O)N(CC(=O)O)C1c1ccccc1Cl (stereo not given)
inactive: growth inhibition [1] 0.915% | growth inhibition [2] 9.59% | viability increase [3] -0.3% | viability [4] 104% | viability [5] 104% | inhibition [6] 2.28% | RAM network inhibition [7] 2.43%

COc1ccc(C2C(C(=O)N3CCN(c4ccc(OC)cc4)CC3)c3ccccc3C(=O)N2C)cc1 (stereo not given)
inactive: growth inhibition [1] 1.52% | growth inhibition [2] -0.315% | viability increase [3] -0.98% | viability [4] 60.6% | viability [5] 61.9% | inhibition [6] 0.215% | RAM network inhibition [7] 0.86%

Cc1cc(C(=O)NCc2ccccc2)c(=O)[nH]c1C
inactive: growth inhibition [1] -15.4% | growth inhibition [2] -9.45% | viability increase [3] 0.83% | viability [4] 103% | viability [5] 90.3% | inhibition [6] 2.33% | RAM network inhibition [7] 0.52%

CCOC(=O)c1ccc(NC(=O)c2nccnc2C(=O)O)cc1
inactive: growth inhibition [1] -4.96% | growth inhibition [2] -2.24% | viability increase [3] -1.42% | viability [4] 98.1% | viability [5] 96.6% | inhibition [6] 1.07% | RAM network inhibition [7] -0.42%
